Experimental data of several laboratories.
Compare with care: the assays were run in different laboratories.
mraY: mraY (Staphylococcus aureus, UniProt Q2FZ93)
DCLK3: Serine/threonine-protein kinase DCLK3 (DCLK3, Homo sapiens, UniProt Q9C098)

target | test | system | conditions | measurement | value | Structure (SMILES)
Receptor-type tyrosine-protein kinase FLT3 (FLT3, Homo sapiens, UniProt P36888, R834Q) | binding |  | 0.1 µM | remaining binding | 17% | C1=C/COCc2cc(ccc2OCCN2CCCC2)Nc2nccc(n2)-c2cccc(c2)COC/1
B1 bradykinin receptor (BDKRB1, Homo sapiens, UniProt P46663) | ligand displacement, radioligand |  | 10 µM | inhibition | 0% | CCN1/C(=C/C(C)=O)Sc2ccc(F)cc21
mraY | cell-free assay, inhibitor |  | 250 µM | inhibition | 71% | CCCCCCC#Cc1cncc(-c2nnc(SCc3ccc([N+](=O)[O-])o3)n2CCCN)c1
Melatonin receptor type 1A (MTNR1A, Homo sapiens, UniProt P48039) | ligand displacement, radioligand |  | 10 µM | inhibition | < 50% | NC/C(=C\F)COc1cccc(Cn2c(=S)[nH]c(=O)c3[nH]cnc32)c1
Aurora kinase C (AURKC, Homo sapiens, UniProt Q9UQB9) | binding, competition with immobilised ligand |  | 1 µM | remaining binding | 99% | C[C@]1(O)CCCN(c2nc(Nc3ccc(S(=O)(=O)N[C@H]4CC[C@H](CN5CCN(c6ccc(C7CCC(=O)NC7=O)cc6F)CC5)CC4)cc3Cl)ncc2C(F)(F)F)C1 (some centres unmarked)
Rho-associated protein kinase 1 (ROCK1, Homo sapiens, UniProt Q13464) | enzyme activity, inhibitor |  | 15 nM | remaining activity | 31.3% | Cc1cc(-c2ccnc3[nH]cc(F)c23)cc(F)c1[C@@]1(O)[C@H](C)CN(C2CCS(=O)(=O)CC2)C[C@@H]1C
Gastrin/cholecystokinin type B receptor (CCKBR, Homo sapiens, UniProt P32239) | β-arrestin recruitment, agonist | HTLA |  | Emax | 102% | CCCC[C@H](NC(=O)[C@H](Cc1c[nH]c2ccccc12)N(C)C(=O)C1(O)C[C@H](O)[C@@H](NC(C)=O)[C@H]([C@H](O)[C@H](O)CO)O1)C(=O)N[C@@H](CC(=O)O)C(=O)N[C@@H](Cc1cccc(Br)c1)C(N)=O (some centres unmarked)
DCLK3 | binding, competition with immobilised ligand |  | 1 µM | remaining binding | 41% | CNS(=O)(=O)c1ccc(Nc2ncc(C(F)(F)F)c(N3CCC[C@](C)(O)C3)n2)c(C)c1
Testis-specific serine/threonine-protein kinase 1 (TSSK1B, Homo sapiens, UniProt Q9BXA7) | binding |  | 1 µM | remaining binding | 100% | COc1ccc2oc(-c3ccc4nc(N)oc4c3)c/c(=N\c3ccccc3NC(=O)CCN)c2c1
mraY | cell-free assay, inhibitor |  | 250 µM | inhibition | 82% | CCCCCCC#Cc1cncc(-c2nnc(SCc3ccc([N+](=O)[O-])cc3)n2CCCN)c1
DCLK3 | binding, competition with immobilised ligand |  | 1 µM | remaining binding | 43% | C[C@]1(O)CCCN(c2nc(Nc3ccc(S(=O)(=O)N[C@H]4CC[C@H](CN5CCN(c6ccc(C7CCC(=O)NC7=O)cc6F)CC5)CC4)cc3F)ncc2C(F)(F)F)C1 (some centres unmarked)
mraY | cell-free assay, inhibitor |  | 250 µM | inhibition | 61% | CCCCCCC#Cc1cncc(-c2nnc(SCc3ccc([N+](=O)[O-])o3)n2CCO)c1
DCLK3 | binding, competition with immobilised ligand |  | 1 µM | remaining binding | 28% | Cc1cc(S(=O)(=O)N[C@H]2CC[C@H](CN3CCN(c4ccc(C5CCC(=O)NC5=O)cc4F)CC3)CC2)ccc1Nc1ncc(C(F)(F)F)c(N2CCC[C@](C)(O)C2)n1 (some centres unmarked)
Serine/threonine-protein kinase SIK1 (SIK1, Homo sapiens, UniProt P57059) | binding, competition with immobilised ligand |  | 0.5 µM | remaining binding | 79% | CCCCC(=O)Nc1ccc(-c2ccc3ncn(CCC)c(=O)c3c2)cn1
